A value given as a limit tells only on which side of the number the result lay.

Experimental findings from publication PMC10150721 (Journal of Medicinal Chemistry, 2023) are described below.

Experiment [1] deals with class-I/IIb HDAC. The experiment is classed as cell-based. As to conditions: HT-29 cells. In short, it runs like this:
(§1)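 HT-29 cells were grown in DMEM with 10% FBS at 37 °C and 5% CO2, then trypsinised and washed into RPMI without phenol red containing 0.1% FBS. They were seeded at 200 000 cells/well overnight. Substrate was 100 μM Boc-Lys-TFA for class-IIa or 200 μM Boc-Lys-Ac for class-I/IIb, incubated 3 h at 37 °C. Trypsin developer with tween 80 then lysed the cells over 1 h; fluorescence read at ex 360/em 460 nm.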

In experiment [2] the test system is class-IIa HDAC. The format is cell-based. The following applies: HT-29 cells. The essentials: as §1
[3] abbreviates: screened at 1.0 and 10.0 µM side-by-side with SAHA and NT160.

Turning to `O=C(O)c1ccc(-c2noc(C(F)(F)F)n2)cc1` [compound 1, 4-(5-(trifluoromethyl)-1,2,4-oxadiazol-3-yl)benzoic acid], in experiment [1] (setting [3]), the “Inhibition of class-I, class-IIb HDAC activities” value is around 10%. For the same compound, the IC50 in experiment [1] (read-out: IC50, class-I/IIb HDAC) is above 10 µM; in experiment [2] (read-out: IC50, class-IIa HDAC), above 10 µM. Also, in experiment [2] (setting [3]), the “Inhibition of class-IIa HDAC activity” value is reported as around 10%.
